ChEMBL document CHEMBL2062418, “C3-heteroaroyl cannabinoids as photolabeling ligands for the CB2 cannabinoid receptor” (Bioorg Med Chem Lett, 2012)

Columns and labels:
Cannabinoid receptor 1 = Cannabinoid receptor 1 (Rattus norvegicus, UniProt P20272); experiment: Displacement of [3H]CP-55,940 from rat brain CB1 receptor
Summary of the method: (§1)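 Competition binding with [3H]CP-55,940 on rat brain membranes (CB1) or on membranes from HEK293 cells expressing mouse or human CB2. Screened first at two points in triplicate. Where that screen gave Ki below 1000 nM, Ki was taken from one 8-point experiment run in triplicate.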

Cannabinoid receptor 2 [1] = target: Cannabinoid receptor 2 (Homo sapiens, UniProt P34972); experiment: Displacement of [3H]CP-55,940 from human CB2 receptor expressed in HEK293 cells; assay type: cell-based; summary of the method: as §1
Cannabinoid receptor 2 (Homo sapiens, UniProt P34972), sequence (P34972 whole entry): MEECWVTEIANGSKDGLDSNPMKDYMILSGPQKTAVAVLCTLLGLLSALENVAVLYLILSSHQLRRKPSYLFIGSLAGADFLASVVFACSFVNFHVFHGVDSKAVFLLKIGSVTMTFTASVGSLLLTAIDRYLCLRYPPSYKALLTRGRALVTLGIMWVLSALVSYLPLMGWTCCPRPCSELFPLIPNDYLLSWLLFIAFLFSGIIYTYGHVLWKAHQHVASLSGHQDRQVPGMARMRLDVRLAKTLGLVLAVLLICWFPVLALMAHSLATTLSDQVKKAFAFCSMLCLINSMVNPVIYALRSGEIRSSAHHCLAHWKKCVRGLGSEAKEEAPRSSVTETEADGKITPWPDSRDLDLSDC

Cannabinoid receptor 2 [2] = target: Cannabinoid receptor 2 (Mus musculus, UniProt P47936); experiment: Displacement of [3H]CP-55,940 from mouse CB2 receptor expressed in HEK293 cells; assay type: cell-based; summary of the method: as §1
Cannabinoid receptor 2 (Mus musculus, UniProt P47936), sequence (P47936 whole entry): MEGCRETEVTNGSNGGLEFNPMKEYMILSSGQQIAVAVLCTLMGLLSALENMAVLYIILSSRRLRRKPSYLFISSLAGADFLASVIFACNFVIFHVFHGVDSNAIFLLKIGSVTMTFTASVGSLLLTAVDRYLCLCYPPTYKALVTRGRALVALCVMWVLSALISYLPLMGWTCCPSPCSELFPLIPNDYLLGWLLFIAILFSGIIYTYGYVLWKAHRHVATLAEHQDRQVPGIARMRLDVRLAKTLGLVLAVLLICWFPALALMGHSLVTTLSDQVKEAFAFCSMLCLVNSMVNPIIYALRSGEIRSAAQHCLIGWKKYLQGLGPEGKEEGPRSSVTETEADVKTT

[3] = target: Cannabinoid receptor 2 (Mus musculus) (UniProt P47936); conditions: HEK293, 342 nM
Cannabinoid receptor 2 (Mus musculus), sequence (P47936 whole entry): as above

[4] = Selectivity ratio of Ki for rat CB1 receptor to Ki for mouse CB2 receptor

Cannabinoid receptor 1, sequence (P20272 whole entry): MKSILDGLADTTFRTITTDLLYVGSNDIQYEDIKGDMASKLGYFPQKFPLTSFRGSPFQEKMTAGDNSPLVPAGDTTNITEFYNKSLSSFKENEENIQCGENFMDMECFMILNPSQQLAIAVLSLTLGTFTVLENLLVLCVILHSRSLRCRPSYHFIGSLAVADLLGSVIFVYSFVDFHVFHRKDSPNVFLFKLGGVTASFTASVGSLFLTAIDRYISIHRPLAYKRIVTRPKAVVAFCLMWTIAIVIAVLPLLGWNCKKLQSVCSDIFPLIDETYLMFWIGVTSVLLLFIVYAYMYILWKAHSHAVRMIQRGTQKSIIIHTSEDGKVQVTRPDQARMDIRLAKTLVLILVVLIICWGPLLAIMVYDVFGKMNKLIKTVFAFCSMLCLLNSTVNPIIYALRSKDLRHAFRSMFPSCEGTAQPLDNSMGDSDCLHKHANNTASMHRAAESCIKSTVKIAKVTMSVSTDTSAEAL

For `CC1(C)Oc2cc(C(=O)c3cccnc3)cc(O)c2[C@@H]2C[C@H](O)CC[C@H]21`, the Ki (Cannabinoid receptor 1) was > 1000 nM, the Ki (Cannabinoid receptor 2 [1]) was > 1000 nM and the Ki (Cannabinoid receptor 2 [2]) was > 1000 nM.
Molecule `CC1(C)Oc2cc(C(=O)c3cc4ccccc4s3)cc(O)c2[C@@H]2C[C@H](O)CC[C@H]21` has a Ki (Cannabinoid receptor 1) of 157 nM, a Ki (Cannabinoid receptor 2 [1]) of 113 nM and a Ki (Cannabinoid receptor 2 [2]) of 152 nM.
Work on `CC1(C)Oc2cc(C(=O)c3csc4ccccc34)cc(O)c2[C@@H]2C[C@H](O)CC[C@H]21` yielded a Bmax [3] of 67%, a Ratio Ki [4] of 37 and a Ki (Cannabinoid receptor 1) of 1250 nM. It also gave a Ki (Cannabinoid receptor 2 [1]) of 125 nM and a Ki (Cannabinoid receptor 2 [2]) of 34.2 nM.
In the case of `CC1(C)Oc2cc(C(=O)c3ccncc3)cc(O)c2[C@@H]2C[C@H](O)CC[C@H]21`, the Ki (Cannabinoid receptor 1) is reported as > 1000 nM, the Ki (Cannabinoid receptor 2 [1]) is reported as > 1000 nM and the Ki (Cannabinoid receptor 2 [2]) is reported as > 1000 nM.
Work on `CC1(C)Oc2cc(C(=O)c3cc4ccccc4o3)cc(O)c2[C@@H]2C[C@H](O)CC[C@H]21` yielded a Ki (Cannabinoid receptor 1) of 1360 nM, a Ki (Cannabinoid receptor 2 [1]) of 209 nM and a Ki (Cannabinoid receptor 2 [2]) of 163 nM.
Molecule `CC1(C)Oc2cc(C(=O)c3cccc(C(F)(F)F)c3)cc(O)c2[C@@H]2C[C@H](O)CC[C@H]21` has a Ki (Cannabinoid receptor 1) of 61.7 nM, a Ki (Cannabinoid receptor 2 [1]) of 37.3 nM and a Ki (Cannabinoid receptor 2 [2]) of 45.8 nM.
Molecule `CC1(C)Oc2cc(C(=O)c3ccccc3)cc(O)c2[C@@H]2C[C@H](O)CC[C@H]21` has a Ki (Cannabinoid receptor 1) of 968 nM, a Ki (Cannabinoid receptor 2 [1]) of 587 nM and a Ki (Cannabinoid receptor 2 [2]) of 247 nM.
For `CC1(C)Oc2cc(C(=O)c3cscn3)cc(O)c2[C@@H]2C[C@H](O)CC[C@H]21`, the Ki (Cannabinoid receptor 1) was > 1000 nM, the Ki (Cannabinoid receptor 2 [1]) was > 1000 nM and the Ki (Cannabinoid receptor 2 [2]) was > 1000 nM.
Molecule `CC1(C)Oc2cc(C(=O)c3cccc(F)c3)cc(O)c2[C@@H]2C[C@H](O)CC[C@H]21` has a Ki (Cannabinoid receptor 1) of 460 nM and a Ki (Cannabinoid receptor 2 [2]) of 370 nM.
In the case of `CC1(C)Oc2cc(C(=O)c3ccco3)cc(O)c2[C@@H]2C[C@H](O)CC[C@H]21`, the Ki (Cannabinoid receptor 1) is reported as > 1000 nM and the Ki (Cannabinoid receptor 2 [2]) is reported as > 1000 nM.
For `CC1(C)Oc2cc(C(=O)c3ccsc3)cc(O)c2[C@@H]2C[C@H](O)CC[C@H]21`, the Ki (Cannabinoid receptor 1) was 1040 nM, the Ki (Cannabinoid receptor 2 [1]) was 1550 nM and the Ki (Cannabinoid receptor 2 [2]) was 525 nM.
`CC1(C)Oc2cc(C(=O)c3coc4ccccc34)cc(O)c2[C@@H]2C[C@H](O)CC[C@H]21` gave a Ratio Ki [4] of 17, a Ki (Cannabinoid receptor 1) of 2880 nM and a Ki (Cannabinoid receptor 2 [1]) of 118 nM. For the same molecule, the Ki (Cannabinoid receptor 2 [2]) was 169 nM.
With `CC1(C)Oc2cc(C(=O)c3c[nH]c4ccccc34)cc(O)c2[C@@H]2C[C@H](O)CC[C@H]21` the Ratio Ki [4] was 17, the Ki (Cannabinoid receptor 1) was 1050 nM and the Ki (Cannabinoid receptor 2 [1]) was 159 nM. The Ki (Cannabinoid receptor 2 [2]) was 60.4 nM.
For `CC1(C)Oc2cc(C(=O)c3ccccn3)cc(O)c2[C@@H]2C[C@H](O)CC[C@H]21`, the Ki (Cannabinoid receptor 1) was > 1000 nM, the Ki (Cannabinoid receptor 2 [1]) was > 1000 nM and the Ki (Cannabinoid receptor 2 [2]) was > 1000 nM.
In the case of `CC1(C)Oc2cc(C(=O)c3ccncc3F)cc(O)c2[C@@H]2C[C@H](O)CC[C@H]21`, the Ki (Cannabinoid receptor 1) is reported as > 1000 nM and the Ki (Cannabinoid receptor 2 [2]) is reported as > 1000 nM.
With `CC1(C)Oc2cc(C(=O)c3cccs3)cc(O)c2[C@@H]2C[C@H](O)CC[C@H]21` the Ki (Cannabinoid receptor 1) was > 1000 nM and the Ki (Cannabinoid receptor 2 [2]) was > 1000 nM.
For `CC1(C)Oc2cc(C(=O)c3ccoc3)cc(O)c2[C@@H]2C[C@H](O)CC[C@H]21`, the Ki (Cannabinoid receptor 1) was > 1000 nM and the Ki (Cannabinoid receptor 2 [2]) was > 1000 nM.
For `CC1(C)Oc2cc(C(=O)c3cncs3)cc(O)c2[C@@H]2C[C@H](O)CC[C@H]21`, the Ki (Cannabinoid receptor 1) was > 1000 nM and the Ki (Cannabinoid receptor 2 [2]) was > 1000 nM.
Molecule `Cn1cc(C(=O)c2cc(O)c3c(c2)OC(C)(C)[C@@H]2CC[C@@H](O)C[C@@H]32)c2ccccc21` has a Ki (Cannabinoid receptor 1) of 3270 nM, a Ki (Cannabinoid receptor 2 [1]) of 3010 nM and a Ki (Cannabinoid receptor 2 [2]) of 406 nM.
